Measurements taken from ChEMBL document CHEMBL1123363, “(5-Amino-1,3-dimethyl-1H-pyrazol-4-yl)(2-fluorophenyl)methanones . A series of novel potential antipsychotic agents” (J Med Chem, 1986).
Calls of active or inactive are those of the source. The calls are words filed in the database; no cut-off is given here.

Legend:
[1] = tested on: Rattus norvegicus; assay: Antagonized affect on the accumulation of the brain dopamine induced by butyrolactone (GBL) at 5 mg/kg after intraperitoneal administration; format: functional; set-up: scale not given: the % may be the effect or the level left
[2] = tested on: Rattus norvegicus; assay: Compound was tested for serum prolactin assay method in rats at 1 mg/kg dose after peroral administration; format: functional; conditions: route oral
Method in brief: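 Seven-week-old male Sprague–Dawley rats, five per group, were dosed orally and killed by decapitation 1 h later. Serum prolactin from trunk blood was measured by radioimmunoassay with [125I]-PRL and expressed as % of control (mean ± SEM).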

[3] = tested on: Rattus norvegicus; assay: Antagonized affect on the accumulation of the brain dopamine induced by butyrolactone (GBL) at 10 mg/kg after intraperitoneal administration; format: functional; set-up: scale not given: the % may be the effect or the level left
[4] = molecular target: Dopamine receptor; assay: Binding affinity for dopamine receptor in rat striatal membrane using [3H]haloperidol as radioligand; format: cell membranes, Striatum
Method in brief: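 Nonspecific binding defined with (+)-butaclamol at 0.1 μM final. IC50 fitted by nonlinear curve fit from four or five concentrations in triplicate.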

[5] = organism: Mus musculus; assay: Ability to inhibit locomotor activity using ataxia test.; format: functional; conditions: read-out: MED
Method in brief: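 Male Swiss–Webster mice (20–30 g, unfasted), nine per dose in groups of three, dosed ip in 0.2% methocel (dose as parent compound) 1 h before testing. Ataxia was scored first on an inverted screen over 60 s as % of mice falling. […] ED50 from at least three doses.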

[6] = tested on: Rattus norvegicus; assay: Suppression of conditional avoidance after peroral administration; format: functional; conditions: po
Method in brief: (§1)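 Fasted male Wistar rats (150–250 g) were trained to jump to a platform at a buzzer to avoid grid shock (1.1 mA/s). After oral dosing they were tested every 20 min for 6 h over 19 trials, 10 rats per dose, each rat used once. Peak effect was the mean of the four consecutive trials with the largest effect, computed from response latency. ED50 read graphically from at least three doses.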

[7] = organism: Rattus norvegicus; assay: Compound was tested for its potential to produce clonic seizures in rats; + indicates compound is causing seizures; format: functional, organism-based
Method in brief: (§2)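 Any sign of seizure marked the compound as seizure-causing; the outcome was not quantified.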

[8] = molecular target: Beta-1 adrenergic receptor (Rattus norvegicus, UniProt P18090); assay: Binding affinity against beta-1 adrenergic receptor in rat brain using [3H]DHA; format: tissue-based
Method in brief: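 β1 binding was run on rat cerebral cortex membranes from male Long–Evans rats (150–250 g) with [3H]dihydroalprenolol at 0.5 nM final. Nonspecific binding was defined with (−)-alprenolol at 1 μM final. IC50 from four or five concentrations by nonlinear curve fit.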

[9] = molecular target: T1, Beta-2 adrenergic receptor (Rattus norvegicus, UniProt P10608); assay: (§3) Binding affinity against beta-2 adrenergic receptor in rat brain using [3H]DHA; format: tissue-based
Method in brief: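 β2 sites in rat cerebellum membranes (male Long-Evans, 150–250 g) with [3H]dihydroalprenolol at 0.5 nM final. (-)-Alprenolol at 1 μM final defined the reference. IC50 from four or five concentrations by nonlinear curve fit.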

[10] = tested on: Rattus norvegicus; assay: Compound was tested for its affect on the accumulation of the dopamine metabolite homovanillic acid (HAV) in the rat striatum at 1 mg/kg dose after peroral administration; format: functional; conditions: route oral
Method in brief: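 Male Long–Evans rats were dosed orally and decapitated 2 h later. Striatal HVA was isolated on Sephadex G-10 and measured spectrofluorometrically, expressed as % control ± SEM.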

[11] = Compound was tested for inhibition of extrapyramidal side effect test in cebus monkey; format: functional; conditions: read-out: MED
Method in brief: (§4)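 Groups of three to six were then dosed by gavage and observed hourly for 6–8 h for dystonia or dyskinesia. Any unequivocal sign counted as a positive response. Minimal effective dose was determined in at least three animals.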

[12] = tested on: Mus musculus; assay: Compound was tested for inhibition of apomorphine-induced climbing in mice after intraperitoneal administration; format: functional; conditions: ip
Method in brief: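 Male Swiss–Webster mice (25–35 g), ten per dose, acclimated 30 min in cylindrical cages, dosed ip, then given apomorphine 3 mg/kg sc 1 h later. Climbing scored in 30-s tests every 5 min for 30 min, starting 15 min after apomorphine. At least three doses; ED50 by nonlinear regression.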

[13] = tested on: Rattus norvegicus; assay: The compound was tested for inhibition of conditional avoid in rats after peroral administration; format: functional; conditions: po; method in brief: as §1
[14] = Inhibition of sidman avoid in squirrel monkeys after peroral administration; format: functional; conditions: po
Method in brief: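 Mature squirrel monkeys, trained on a modified Sidman avoidance lever schedule, were dosed orally and tested in 6-h sessions. Inhibition was expressed as % of each animal's own nondrug responding. At least three doses were given to four animals, with sessions at least 1 week apart. ED50 from nonlinear regression.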

[15] = molecular target: Adenylate cyclase; assay: The compound was tested for adenylate cyclase activity in rat corpus striatum; format: tissue-based
Method in brief: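 Striatal homogenates from male Long–Evans rats (200–300 g). Test substance concentration varied with dopamine held at 20 μM. Cyclic AMP formed was measured by radioimmunoassay, in triplicate.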

[16] = molecular target: T1, Beta-2 adrenergic receptor; assay: as §3; format: tissue-based; remark: listed apart in the source
Method in brief: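 β2 binding on rat cerebellum membranes (male Long–Evans rats, 150–250 g) with [3H]dihydroalprenolol, 0.5 nM final. Nonspecific binding defined with (-)-alprenolol, 1 μM final. IC50 from four or five concentrations by nonlinear curve fit.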

[17] = Extrapyramidal side effect test in cebus monkey; format: functional; conditions: read-out: MED; method in brief: as §4
[18] = tested on: Canis familiaris; assay: Compound was tested for inhibition of emesis test in dogs administered perorally; antiemetic; format: functional, organism-based; conditions: Canis lupus familiaris
[19] = tested on: Mus musculus; assay: Compound was tested for inhibition of locomotor activity and ataxia in mice after intraperitoneal administration; format: functional; conditions: ip
Method in brief: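 Unfasted male Swiss–Webster mice (20–30 g), nine per dose in groups of three, given compound ip in 0.2% methocel 1 h before testing. Ataxia assessed by 60-s inverted screen test, then photocell actophotometer locomotion recorded over 60 min as percent inhibition versus vehicle. At least three doses.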

[20] = tested on: Rattus norvegicus; assay: Compound was tested for inhibition of conditional avoid in rats after peroral administration; format: functional; conditions: po
Method in brief: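 Fasted male Wistar rats (150–250 g) trained to jump to a platform at a buzzer to avoid grid shock (1.1 mA/s). After oral dosing, tested every 20 min for 6 h over 19 trials, 10 rats per dose. Peak effect from four consecutive trials using response latency. ED50 read graphically from at least three doses.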

[21] = Compound was tested for inhibition of sidman avoid in squirrel monkeys after peroral administration; conditions: Saimiri, po
[22] = Binding affinity against […] in rat striatal membrane using [3H]haloperidol
[23] = organism: Rattus norvegicus; assay: Compound was tested for its potential to produce clonic seizures in rats; + indicates that they are causing seizures; format: functional, organism-based; method in brief: as §2

T1 sequence (P10608 whole entry): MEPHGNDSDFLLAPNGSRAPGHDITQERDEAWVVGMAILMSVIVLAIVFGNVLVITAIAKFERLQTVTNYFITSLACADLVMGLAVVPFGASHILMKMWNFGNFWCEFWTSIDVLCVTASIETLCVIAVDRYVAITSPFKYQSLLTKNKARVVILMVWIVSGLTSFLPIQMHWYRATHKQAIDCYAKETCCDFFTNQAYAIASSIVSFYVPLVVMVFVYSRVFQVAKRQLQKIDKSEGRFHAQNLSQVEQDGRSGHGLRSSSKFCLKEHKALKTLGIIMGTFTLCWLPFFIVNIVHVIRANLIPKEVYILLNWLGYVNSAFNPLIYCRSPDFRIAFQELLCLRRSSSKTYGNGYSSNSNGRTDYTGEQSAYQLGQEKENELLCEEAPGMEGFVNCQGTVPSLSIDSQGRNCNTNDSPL
Sequence of Beta-1 adrenergic receptor (P18090 whole entry): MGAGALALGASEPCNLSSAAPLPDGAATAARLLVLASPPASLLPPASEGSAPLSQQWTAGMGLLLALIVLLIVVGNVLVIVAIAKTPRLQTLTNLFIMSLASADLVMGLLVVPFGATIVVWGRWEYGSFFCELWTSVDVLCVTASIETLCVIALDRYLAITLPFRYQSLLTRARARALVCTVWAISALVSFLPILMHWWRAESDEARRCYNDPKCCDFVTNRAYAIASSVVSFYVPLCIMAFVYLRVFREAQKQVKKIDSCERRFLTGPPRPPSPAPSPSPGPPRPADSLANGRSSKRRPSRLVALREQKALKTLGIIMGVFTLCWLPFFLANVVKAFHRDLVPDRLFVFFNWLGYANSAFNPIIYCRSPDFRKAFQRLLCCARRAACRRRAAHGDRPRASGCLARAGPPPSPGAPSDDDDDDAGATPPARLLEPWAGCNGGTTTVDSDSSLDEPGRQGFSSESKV

SMILES	IC50 [4] [µM]	minimal effective dose [5] [mg/kg]	ED50 [6] [mg/kg]	other results
CN1CCc2cccc3c2[C@H]1Cc1ccc(O)c(O)c1-3 [APOMORPHINE]				Control [1]: 75%
CC(C)C[C@H]1C(=O)N2CCC[C@H]2[C@]2(O)O[C@](NC(=O)[C@@H]3C=C4c5cccc6[nH]c(Br)c(c56)C[C@H]4N(C)C3)(C(C)C)C(=O)N12 [BROMOCRIPTINE]				Control [2]: 32.7%; Control [3]: 82.4%
Cc1nn(C)c(NC(=O)CN(C)CCCN2CCCCC2C)c1C(=O)c1ccccc1F (stereo not given)	> 10	30	21	
CC(=O)Nc1c(C(=O)c2ccccc2F)c(C)nn1C		30		Clonic seizures [7]: causing seizures
Cc1nn(C)c(N(C)C(=O)C(F)(F)F)c1C(=O)c1ccccc1F		> 100		Clonic seizures [7]: causing seizures
Cc1nn(C)c(NC(=O)CN2CCCC2)c1C(=O)c1ccccc1F	> 10	30	48	
Cc1nn(C)c(NC(=O)CN2CCC(c3ccccc3)CC2)c1C(=O)c1ccccc1F	> 10	30	100	
CCCNc1c(C(=O)c2ccccc2F)c(C)nn1C		< 10		Clonic seizures [7]: causing seizures
Cc1nn(C)c(NC(=O)CN2CCC3(CC2)C(=O)NCN3c2ccccc2)c1C(=O)c1ccccc1F	> 10	100	15.5	
O=C(CCCN1CCC(O)(c2ccc(Cl)cc2)CC1)c1ccc(F)cc1 [HALOPERIDOL]				IC50 [8]: > 10 µM; IC50 [9]: > 10 µM; Control [10]: 348.9%; Control [2]: 224%
Cc1nn(C)c(NC(=O)CN2CCCCC2)c1C(=O)c1ccccc1F	> 10	30	> 100	
Cc1nn(C)c(NC(=O)CNCCCN2CCCCC2)c1C(=O)c1ccccc1F	> 10	100	16	
Cc1nn(C)c(NC(=O)C(C)N2CCCC2)c1C(=O)c1ccccc1F (stereo not given)	> 10	100	> 100	
Cc1nn(C)c(NC(=O)CNCCCN2CCCC(C)C2)c1C(=O)c1ccccc1F (stereo not given)	> 10	100	100	
Cc1nn(C)c(NC(=O)CNCCN(C(C)C)C(C)C)c1C(=O)c1ccccc1F	> 10	100	71	
Cc1nn(C)c(NC(=O)CNCCN2CCCCC2)c1C(=O)c1ccccc1F	> 10	30	38	
CSc1ccc2c(c1)N(CCC1CCCCN1C)c1ccccc1S2 (stereo not given) [THIORIDAZINE]				minimal effective dose [11]: 2.5 mg/kg; ED50 [12]: 3.4 mg/kg; ED50 [13]: 5.8 mg/kg; ED50 [14]: 4.3 mg/kg
Cc1nn(C)c(NC(=O)C(F)(F)F)c1C(=O)c1ccccc1F		< 10		Clonic seizures [7]: causing seizures
Cc1nn(C)c(N(C)S(C)(=O)=O)c1C(=O)c1ccccc1F		> 90		Clonic seizures [7]: causing seizures
Cc1nn(C)c(NC(=O)CNCCCN2CCC(C)CC2)c1C(=O)c1ccccc1F	> 10	100		
OCCN1CCN(CCCN2c3ccccc3Sc3ccc(C(F)(F)F)cc32)CC1 [FLUPHENAZINE]				IC50 [15]: 0.08 µM
Cc1nn(C)c(NC(=O)CNCCCN(C)C)c1C(=O)c1ccccc1F	> 10	80	56	
Cc1nn(C)c(N(C)C(=O)CNCCCN2CCCCC2C)c1C(=O)c1ccccc1F (stereo not given)	> 10	> 100	> 100	
CN1CCN(C2=Nc3cc(Cl)ccc3Nc3ccccc32)CC1 [CLOZAPINE]				IC50 [16]: > 10 µM; minimal effective dose [17]: > 30 mg/kg; MED [18]: Active; ED50 [12]: 10 mg/kg; ED50 [19]: 5.65 mg/kg; ED50 [20]: 22 mg/kg; ED50 [21]: 4.1 mg/kg
Cc1nn(C)c(NC(=O)CNCCCNC(C)(C)C)c1C(=O)c1ccccc1F		30	46	IC50 [22]: > 10 µM
Cc1nn(C)c(NC(=O)C(C)(C)N2CCCC2)c1C(=O)c1ccccc1F	> 10	> 100	> 56	
CNc1c(C(=O)c2ccccc2F)c(C)nn1C		30		Clonic seizures [7]: causing seizures
Cc1nn(C)c(NC(=O)C(Cl)Cl)c1C(=O)c1ccccc1F		30		Clonic seizures [23]: causing seizures
Cc1nn(C)c(NC(=O)CCN2CCCC2)c1C(=O)c1ccccc1F	> 10	100	15	
